# Measured values published in ChEMBL document CHEMBL3393016, “Development of novel Asf1-H3/H4 inhibitors” (Bioorg Med Chem Lett, 2015).
# Calls of active or inactive are those of the source. The calls are words filed in the database; no cut-off is given here.
# Tested on: MDA-MB-231
# Experiment: Cytotoxicity against human MDA-MB-231 cells assessed as inhibition of cell viability at 24 uM after 24 hrs by trypan blue exclusion assay
# Assay type: functional, cell-based
# Method in brief: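 MDA-MB-231 cells grown to 80% confluence, seeded at 1.5 × 10^5 cells/mL and incubated overnight. Medium then replaced with serum-free medium containing drug at 24 μM. After 1 h, FBS added to each well. Viable cell density counted by trypan blue exclusion after a further 24 h. Viability expressed as percent of DMSO-only control.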
row,SMILES,inhibition
1,COc1ccc(-c2cc(C(=O)NCCO)c3ccccc3n2)cc1,inactive
2,COc1ccc(-c2cc(C(=O)N3CCCCC3)c3ccccc3n2)cc1,inactive
3,COc1ccc(-c2cc([C@@H](O)[C@@H]3CCCCN3)c3ccccc3n2)cc1 (racemic),Active
4,CCN(CC)C(=O)c1cc(-c2ccc(OC)cc2)nc2ccccc12,inactive
5,COc1ccc(-c2cc(C(=O)C3CCCCN3)c3ccccc3n2)cc1 (configuration not stated),inactive
6,COc1ccc(-c2cc([C@H](O)[C@@H]3CCCCN3)c3ccccc3n2)cc1 (racemic),Active
7,COc1ccc(-c2cc(C(=O)N(C)C)c3ccccc3n2)cc1,inactive
8,COc1ccc(-c2cc(C(=O)N3CCOCC3)c3ccccc3n2)cc1,inactive

# Molecular target: T1, Histone chaperone ASF1A (Homo sapiens, UniProt Q9Y294)
# T1 sequence (Q9Y294 whole entry): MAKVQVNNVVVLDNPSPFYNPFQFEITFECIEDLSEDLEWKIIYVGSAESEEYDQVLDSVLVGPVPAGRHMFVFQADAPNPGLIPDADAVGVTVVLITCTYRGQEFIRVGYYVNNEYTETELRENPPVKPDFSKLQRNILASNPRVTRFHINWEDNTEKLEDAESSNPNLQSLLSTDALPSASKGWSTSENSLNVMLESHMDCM
# Experiment: Inhibition of His-tagged human Asf1a binding with H3/H4 assessed as fluorescence intensity after 30 mins by ALPHA assay
row,SMILES,IC50
1,COc1cc(/C=N/NC(=O)c2ccc(NC(=O)c3ccccc3)cc2)ccn1,> 100 µM
2,O=C(N/N=C/c1ccncc1)c1ccc(NC(=O)c2ccccc2)cc1,> 100 µM
3,O=C(N/N=C/c1cccc(OCCN2CCOCC2)c1)c1ccc(NC(=O)c2ccccc2)cc1,> 100 µM

# Continued, values first:
row,IC50,SMILES
1,> 12 µM,COc1cc(/C=N/N(C)C(=O)c2ccc(NC(=O)c3ccccc3)cc2)cc(Br)c1O
2,> 100 µM,COc1cc(/C=N/NC(=O)C2CCOCC2)cc(Br)c1O
3,> 100 µM,COc1cc(C/C=N/NC(=O)c2ccc(NC(=O)c3ccccc3)cc2)cc(Br)c1O
4,> 100 µM,COc1cc(CNNC(=O)c2ccc(NC(=O)c3ccccc3)cc2)cc(Br)c1O
5,> 100 µM,COc1cc(/C=N/NC(=O)c2ccncc2)cc(Br)c1O
6,0.6 µM,O=C(N/N=C/c1cc(Br)ccc1O)c1ccncc1
7,> 100 µM,COc1cc(/C=N/NC(=O)C2CCNCC2)cc(Br)c1O
8,> 100 µM,COc1cc(CCNC(=O)c2ccc(NC(=O)c3ccccc3)cc2)cc(Br)c1O
9,> 100 µM,COc1cc(/C=N/NC(=O)Cc2ccc(NC(=O)c3ccccc3)cc2)cc(Br)c1O
10,> 100 µM,COc1cc(/C=N/NC(=O)c2ccc(NC(=O)c3ccccc3)cc2)ccc1O
11,> 100 µM,COc1cc(/C=N/NC(=O)c2ccc(NC(C)=O)nc2)cc(Br)c1O
12,> 100 µM,COc1cc(/C=N/NC(=O)c2ccc(NC(=O)c3ccccc3)c(COCCN(C)C)c2)cc(Br)c1O
13,> 100 µM,COc1cc(/C=N/NC(=O)c2ccc(NC(C)=O)cc2)cc(Br)c1O
14,> 100 µM,COc1cc(/C=N/NC(=O)c2ccccc2)cc(Br)c1O

# Molecular target: T1, Histone chaperone ASF1A
# Experiment: Inhibition of globular core domain of Asf1 (unknown origin) binding with H3/H4 after 15 to 30 mins by ELISA assay
# Method in brief: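 Wells coated with H3/H4 dimer at 1 μg/mL in PBS-T at 4°C overnight, then blocked with 5% milk in PBS-T. Asf1 globular core at 5 μM preincubated with compound at 100 μM (or various concentrations) for 1 h at 4°C. Samples diluted in 10 mM Tris pH 7.9, 1 mM DTT and bound to plate 1 h at room temperature. Bound Asf1 detected with anti-Asf1 and HRP secondary antibodies, then TMB for 15–30 min; OD read at 450 nm.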
row,inhibition,SMILES
1,Active,COc1cc(C2C(Cl)C(=O)N2NC(=O)c2ccc(N)cc2)cc(Br)c1O (configuration not stated)
2,Active,COc1ccc(-c2cc([C@@H](O)[C@@H]3CCCCN3)c3ccccc3n2)cc1 (racemic)
